What all share (type): functional
Assay [1] has as its system Mus musculus. Kind of assay: Immunostimulant activity in sheep RBC-immunized BALB/c albino mouse assessed as macrophage migration index at 1 mg/kg, po administered daily for 7 days measured after 18 to 24 hrs. In short, it runs like this: (§1)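 Peritoneal exudate cells from dosed mice (oral daily 7 days, or ip on days -7 and -3) packed in microhematocrit capillaries and allowed to migrate 18-24 h in a migration chamber. MMI = ratio of migration areas, control vs. treated animals. Two experiments, four mice each.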

For assay [2], the system named is Mus musculus. Kind of assay: Nonspecific immunostimulant activity in sheep RBC-immunized BALB/c albino mouse assessed as phagocytosis of [14C] leucine labeled Escherichia coli at 4 mg/kg, ip administered on day 7 and 3 prior to immunization. The conditions noted are these: route intraperitoneal. In short, it runs like this:
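Peritoneal macrophages from mice dosed ip on days -7 and -3 incubated in vitro with E. coli labelled with 14C-leucine (sp. act. 190 mCi/mmol). Uptake expressed as percentage incorporation of 14C-leucine. Three experiments, four animals each.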

Assay [3] relates to Mus musculus. Nature of the assay: Immunostimulant activity in sheep RBC-immunized BALB/c albino mouse assessed as hemolytic plaque-forming cells per 10^5 spleen cells at 4 mg/kg, ip administered on day 7 and 3 prior to immunization measured after 5 days. The conditions noted are these: route intraperitoneal. In short, it runs like this: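 Following ip dosing on days -7 and -3 and ip SRBC (1×10^8) on day 0, splenic hemolytic plaques counted on day 5 by Jerne-Nordin technique, duplicate per mouse. Group means expressed as PFC/10^5 spleen cells. Three experiments with four animals each; Student's t-test.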

Assay [4] relates to Mus musculus. Nature of the assay: Nonspecific immunostimulant activity in sheep RBC-immunized BALB/c albino mouse assessed as [3H]thymidine uptake by splenic lymphocytes at 4 mg/kg, ip administered on day 7 and 3 prior to immunization by liquid scintillation counting. The conditions noted are these: route intraperitoneal. In short, it runs like this:
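Spleen cells from ip-treated mice (days -7, -3) at 1.5×10^6 cells/ml in complete RPMI-1640 with fetal calf serum, cultured in triplicate 3 days at 37° under 5% CO2, then pulsed 18 h with 1 μCi 3H-thymidine. Incorporation counted by scintillation, reported as cpm ± SD.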

The subject of assay [5] is Mus musculus. Nature of the assay: Immunostimulant activity in sheep RBC-immunized BALB/c albino mouse assessed as delayed-type hypersensitivity response-related right foot pad thickness at 4 mg/kg, ip administered on day 7 and 3 prior to immunization measured after 5 days relative to non-immunized foot pad thickness. The conditions noted are these: route intraperitoneal. A digest of the protocol:
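Mice (BALB/c, either sex, 20-22 g; four per group) immunized ip with 1×10^8 SRBC on day 0; on day 5 challenged with 1×10^8 SRBC (50 μl) in right foot pad. Foot pad thickness read 24 h later; reaction in mm = right (SRBC) minus PBS-injected pad. Compound in PBS pH 7.2 given ip on days -7 and -3. Student's t-test.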

The test system of assay [6] is Mus musculus. Kind of assay: Immunostimulant activity in sheep RBC-immunized BALB/c albino mouse assessed as hemagglutininating antibody titer at 4 mg/kg, ip administered on day 7 and 3 prior to immunization measured after 5 days by microtiter hemagglutinination technique. Particulars: route intraperitoneal. In short, it runs like this:
(§2)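 Compound dissolved in 0.05 M phosphate buffer pH 7.2 with 0.1 M NaCl, given orally daily for 7 days or ip on days -7 and -3, then ip immunization with 1×10^8 SRBC. Serum from retro-orbital bleed on day 5; twofold dilutions mixed with 1% SRBC, 1.5-2 h at room temperature. Titer = reciprocal of highest dilution giving 50% agglutination. Two experiments, four mice each.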

Assay [7] has as its system Mus musculus. Nature of the assay: Immunostimulant activity in sheep RBC-immunized BALB/c albino mouse assessed as hemagglutininating antibody titer at 1 mg/kg, po administered daily for 7 days by microtiter hemagglutinination technique. In short, it runs like this: as §2
The test system of assay [8] is Mus musculus. Nature of the assay: Nonspecific immunostimulant activity in sheep RBC-immunized BALB/c albino mouse assessed as macrophage migration index at 4 mg/kg, ip administered on day 7 and 3 prior to immunization measured after 18 to 24 hrs. Particulars: route intraperitoneal. In short, it runs like this: as §1

SMILES strings stand for the structures.

Consider `C=C1CC[C@@H]2[C@](C)(CO)[C@H](O)CC[C@@]2(C)[C@@H]1C/C=C1/C(=O)OC[C@H]1O` [ANDROGRAPHOLIDE], for which the Activity turned out to be 1.6 in the assay with Mus musculus [1]; 55.56% with Mus musculus [2]; 128 with Mus musculus [3]; 6486 cpm in the assay on Mus musculus [4]; 2.5 mm in the assay with Mus musculus [5]; 1536 with Mus musculus [6]. The values for the Activity in the assay with Mus musculus [7] and with Mus musculus [8] were 1280 and 2.84, respectively.
For the molecule `C=C1CC[C@@H]2[C@](C)(CO[C@@H]3O[C@H](CO)[C@@H](O)[C@H](O)[C@H]3O)CCC[C@@]2(C)[C@@H]1CCC1=CCOC1=O` [NEOANDROGRAPHOLIDE], the Activity in the assay with Mus musculus [1] is given as 1.9; in the assay on Mus musculus [6], 1638.4; in the assay with Mus musculus [7] it was 1365.33; with Mus musculus [8], 2.51.
